Fewer inactive variants are shown than the library holds.
B1: tRNA (parent)
chain: GUUCCGUUGGCGUAAUGGUAACGCGUCUCCCUCCUAAGGAGAAGACUGCGGGUUCGAGUCCCGUACGGAACG

Variants of: B1
Assay: yeast fitness relative to wild type (ratio to wild type); higher = fitter; tRNA-Arg(CCU), competitive growth, 37 C, YPD
How it was run: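 Start and end populations of a pooled competition were compared by 100-nucleotide paired-end sequencing of gene amplicons. The Saccharomyces cerevisiae strains carried tRNA-Arg(CCU) gene variants at the native genomic locus, synthesised with a 3% per-site mutation rate at 69 sites, and competed in YPD at 37°C for 24 hours in six parallel replicates. Darwinian fitness relative to wild type was based on the change in genotype frequencies. Genotypes required ≥ 100 starting reads, and estimates < 0.5 were set to 0.5.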

Row | Variant | yeast fitness
1 | U3A G10A U19A A42G U64A | ≤ 0.5
2 | G6C C29A C55A A65G | ≤ 0.5
3 | C60A A69U | 0.746
4 | C11A C27G C31A | 0.543
5 | U19G A37G C66U | 0.639
6 | C4A A20U C29G C49G G63C | ≤ 0.5
7 | U32G A40U U59A | ≤ 0.5
8 | C27A C30A | 0.766
9 | C46G C61G C62A | ≤ 0.5
10 | G50A U54G | 0.559
11 | G25A A45C U53C C55U G56C C61A C66U | 0.564
12 | G12A A15G C22U C31A U35G C61U A65C A69G | ≤ 0.5
13 | G9A C34U | 0.793
14 | A36U A45C C49G | 0.704
15 | A15U G17A C34G C46A | 0.569
16 | U16A G50C A65G | ≤ 0.5
17 | A21G C27A A37U G63C | ≤ 0.5
18 | C34A G56C | ≤ 0.5
19 | C30A C62U G63A A69G | ≤ 0.5
20 | G23C C33A G50C G58C A70G | 0.548
21 | C5A G10U C30U A43C A69C | ≤ 0.5
22 | G6A U8C G10A U19C G41A U47C | ≤ 0.5
23 | U8A G44A U64C C66A | ≤ 0.5
24 | A20G U54C | 0.719

Row | Variant | yeast fitness
25 | G67A A69C | 0.877
26 | U19A C27A C31A A57C | 0.799
27 | G44A G56A U59A | 0.575
28 | C11G A15G C22A U26A C55G | ≤ 0.5
29 | U8A G9C U47A G68C | ≤ 0.5
30 | G23C A37C A45G C49G | 0.671
31 | C11G C27U C60A | 0.535
32 | C31G G51C A70U | 0.561
33 | G12A A15G C24A A36U C61U G67U | 0.761
34 | C4G C22G C24U C29U C30G | ≤ 0.5
35 | G10A C30U U47A G67C | ≤ 0.5
36 | A42C C55A A65U | ≤ 0.5
37 | U26C A37G G67C | 0.614
38 | C4U C11G G18C U47A G63A | ≤ 0.5
39 | A20G C31G C61U | 0.659
40 | U3A U7G A14U G25A G41C C46U C61A | 0.519
41 | G6C U7C | 0.757
42 | U26G A40G | 0.778
43 | A42U A45U C49G U53A | ≤ 0.5
44 | C5A U47C | 0.85
45 | C31U C33U C34G A40C G63A | ≤ 0.5
46 | A43G U53C | 0.84
47 | G9A A21C G25C | 0.565
48 | G39U A45G G51A | 0.527

Row | Variant | yeast fitness
49 | A20C A21C C61A G67C | ≤ 0.5
50 | C22G A40U A43U | 0.503
51 | G17C C24U G41A | ≤ 0.5
52 | C4A A40C C49G C60G | ≤ 0.5
53 | C22U U35A G67U | ≤ 0.5
54 | C4A C27U C66U | 0.66
55 | A43C U54C | 0.876
56 | C5U C24U A36G C46A | 0.92
57 | C11A G41A C66G | 0.536
58 | C34G A42G C62U | 0.589
59 | A20G U28A | 0.807
60 | C29U C61U | 0.706
61 | C4U G12C U54G | ≤ 0.5
62 | C5G A42C C60A | ≤ 0.5
63 | C33G A45U G51C | ≤ 0.5
64 | C4G C30G U54A C55U | ≤ 0.5
65 | U47G G52A | ≤ 0.5
66 | C11U G17U C27U C31A U35C C55G C66U A70C | ≤ 0.5
67 | G9A C11G G50A G51A | ≤ 0.5
68 | U28A U54A | 0.594
69 | C30U G38C A57G | ≤ 0.5
70 | A45G G58A C60U | 0.584
71 | A15G C31G U47G C49G | 0.545
72 | U2G U3C A20G C33U G39A | ≤ 0.5

Row | Variant | yeast fitness
73 | U3A G12A U19A G38C G48A | ≤ 0.5
74 | A14U C34G C61G A70C | ≤ 0.5
75 | G25A C49U A70C | 0.845
76 | C27G C34A C61U | ≤ 0.5
77 | C4A G12A A45U | 0.546
78 | G18C C29G A45G C66U | 0.613
79 | G9A C24U U26G | 0.569
80 | A37C G48A | 0.779
81 | C11U A20U G39A G63A A70U | ≤ 0.5
82 | G10C G12C G39A C61U A69C | 0.528
83 | C11A C31A G44C A65C | ≤ 0.5
84 | U2G G9A | 1.01
85 | C5A C31U U35C C49G | ≤ 0.5
86 | C11A G41A G67U G68C | 0.567
87 | U7A G58A | 0.635
88 | C5U C27G C60A | ≤ 0.5
89 | G10A C31U G38C G63A G68C A69G | 0.578
90 | G48C U59C | 0.929
91 | G9A G25U A36U G56C A65C | 0.717
92 | C4G C5G U26G A45C C61U G67A | ≤ 0.5
93 | U3C C5A G17A A42G U64A | ≤ 0.5
94 | C11A A42C G51A | 0.73
95 | U2G G9A A36G A57G C60U | 0.672
96 | G12C U19A C27G A65C G68A | ≤ 0.5

Row | Variant | yeast fitness
97 | U19C A45G C62U | 0.953
98 | U16C G68C | 0.834
99 | C4G A21G C34G | ≤ 0.5
100 | C27U C33U A36U A43G | ≤ 0.5
101 | C11A G17C A43G | ≤ 0.5
102 | C22A C24A U26C C66U | ≤ 0.5
103 | C22U U35C A36C | ≤ 0.5
104 | A65C G68A | 0.767
105 | U3G C4U U35A G58A G67A | ≤ 0.5
106 | G17A A20C G25A | 0.506
107 | A20C A21G G67C | 0.712
108 | C11U G50A G63A A65U | ≤ 0.5
109 | A43U G52C | 0.6
110 | U28G U35C | 0.758
111 | C4A G6A A14G C60U | ≤ 0.5
112 | U8A C11U G25C G39C | ≤ 0.5
113 | G18A C31A G56C A69C | ≤ 0.5
114 | U19G G63C A69U | ≤ 0.5
115 | U3C C49G | 0.943
116 | C27A A36G C61U | ≤ 0.5
117 | U3A G39A C55U U59G G68C | ≤ 0.5
118 | G48C A65C C66G | 0.557
119 | U19A C29G G48A C61A | 0.683
120 | G10A C29U C31U G48C U54A | ≤ 0.5

Row | Variant | yeast fitness
121 | A14G A40C C62G C66U | ≤ 0.5
122 | U3G C11U U19C A20U A42C A65C A69U | 0.537
123 | U32C A43C A69G | ≤ 0.5
124 | U8C G9A A42G | 0.514
125 | U16C A43G | 1.13
126 | U26A A45G C66G G67U | ≤ 0.5
127 | C5G U7A C11U C31A A45C | ≤ 0.5
128 | C34U G44A A65G | ≤ 0.5
129 | A20U A45C G52C | 0.568
130 | C5G C55G A65C | 0.531
131 | C4U G12A A42U | ≤ 0.5
132 | A15G G18A C49A | ≤ 0.5
133 | C11U C30U C49U | 0.646
134 | C29U C30A U59G | ≤ 0.5
135 | U32C A40C | 0.986
136 | C4G U8G G9A C11U | 0.562
137 | G9A C33U | 0.897
138 | C4U G12A C27G C34A C49A G68U | ≤ 0.5
139 | A14C U16C C62U A65U | ≤ 0.5
140 | A42U A45G | 0.918
141 | G10A A14U A43C A69C | ≤ 0.5
142 | U16G G63A | 0.937
143 | A20G G41A | 1.2
144 | U16A G48C | 0.967

Row | Variant | yeast fitness
145 | C29U U53C C55G C62A | ≤ 0.5
146 | U8C U16C C24U U28C U47A C55U | ≤ 0.5
147 | U13A A69U | 0.984
148 | C11U C33U | 0.724
149 | U7C G18C C61U | ≤ 0.5
150 | G12A G25A C27U | 0.596
151 | A15U C27U G48C | 0.587
152 | C22G C49U A57C | 0.594
153 | U13C U26C C31U | 0.784
154 | A15U C29A A43C G50C | ≤ 0.5
155 | U2C C31G U35A | ≤ 0.5
156 | C30U A57G C66U | 0.53
157 | G18C G52A A57U A65C | ≤ 0.5
158 | C5G U7A A20C C46U | ≤ 0.5
159 | C33G A37G C46A C49U | ≤ 0.5
160 | U26C U28C C29G C34A | ≤ 0.5
161 | C4G C11U A69U | 0.539
162 | C31U C34U G38A C46U | 0.524
163 | C24U C49G C66A | 0.593
164 | C24G A37G C61U | ≤ 0.5
165 | C11G A14C G23C G41C | 0.531
166 | G23C G56A A70U | ≤ 0.5
167 | A15C A21G C22U U47C | ≤ 0.5
